Reference: ChEMBL document CHEMBL1123257, “Synthesis of sulfur analogues of alkyl lysophospholipid and neoplastic cell growth inhibitory properties” (1986)

How the values were obtained:
Type in all cases: functional
BG-1 cell line [1] = assay: Compound was evaluated for its effect on colony growth of human ovarian adenocarcinoma cell line BG-1 at 0.3 ug/mL
Method in brief: (§1)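 Single-cell suspensions of BG-1 or BG-3 human ovarian carcinoma cells (derived from primary explants, now kept in continuous culture) were plated in soft agarose clonogenic culture. Cells were exposed continuously to phospholipid analogue over a three-log concentration range, with untreated cultures as controls. After 7 days at 37 °C/7.5% CO2, colonies were scored by inverted microscopy and automated image analysis.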

BG-3 [2] = assay: Compound was evaluated for its effect on colony growth of human ovarian adenocarcinoma cell line BG-3 at 0.03 ug/mL; method in brief: as §1
BG-1 cell line [3] = assay: Compound was evaluated for its effect on colony growth of human ovarian adenocarcinoma cell line BG-1 at 0.03 ug/mL; method in brief: as §1
BG-3 [4] = assay: Compound was evaluated for its effect on colony growth of human ovarian adenocarcinoma cell line BG-3 at 1.0 ug/mL; method in brief: as §1
BG-3 [5] = assay: Compound was evaluated for its effect on colony growth of human ovarian adenocarcinoma cell line BG-3 at 10.0 ug/mL; method in brief: as §1
BG-1 cell line [6] = assay: Compound was evaluated for its effect on colony growth of human ovarian adenocarcinoma cell line BG-1 at 30.0 ug/mL; method in brief: as §1
BG-3 [7] = assay: Compound was evaluated for its effect on colony growth of human ovarian adenocarcinoma cell line BG-3 at 0.3 ug/mL; method in brief: as §1
BG-1 cell line [8] = assay: Compound was evaluated for its effect on colony growth of human ovarian adenocarcinoma cell line BG-1 at 0.0 ug/mL; method in brief: as §1
BG-1 cell line [9] = assay: Compound was evaluated for its effect on colony growth of human ovarian adenocarcinoma cell line BG-1 at 3.0 ug/mL; method in brief: as §1
BG-3 [10] = assay: Compound was evaluated for its effect on colony growth of human ovarian adenocarcinoma cell line BG-3 at 3.0 ug/mL; method in brief: as §1
BG-1 cell line [11] = assay: Compound was evaluated for its effect on colony growth of human ovarian adenocarcinoma cell line BG-1 at 0.1 ug/mL; method in brief: as §1
BG-1 cell line [12] = assay: Compound was evaluated for its effect on colony growth of human ovarian adenocarcinoma cell line BG-1 at 10.0 ug/mL; method in brief: as §1
BG-1 cell line [13] = assay: Compound was evaluated for its effect on colony growth of human ovarian adenocarcinoma cell line BG-1 at 1.0 ug/mL; method in brief: as §1
BG-3 [14] = assay: Compound was evaluated for its effect on colony growth of human ovarian adenocarcinoma cell line BG-3 at 30.0 ug/mL; method in brief: as §1
BG-3 [15] = assay: Compound was evaluated for its effect on colony growth of human ovarian adenocarcinoma cell line BG-3 at 0.1 ug/mL; method in brief: as §1
BG-3 [16] = assay: Compound was evaluated for its effect on colony growth of human ovarian adenocarcinoma cell line BG-3 at 0.0 ug/mL,; method in brief: as §1

CCCCCCCCCCCCCCCCSCC(COP(=O)([O-])OCC[N+](C)(C)C)OCC (stereo unspecified)
Control (BG-1 cell line [1]): 53%
Control (BG-3 [2]): 56%
Control (BG-1 cell line [3]): 65%
Control (BG-3 [4]): 17%
Control (BG-3 [5]): 3%
Control (BG-1 cell line [6]): 2%
Control (BG-3 [7]): 56%
Control (BG-1 cell line [8]): 100%
Control (BG-1 cell line [9]): 2%
Control (BG-3 [10]): 2%
Control (BG-1 cell line [11]): 64%
Control (BG-1 cell line [12]): 2%
Control (BG-1 cell line [13]): 8%
Control (BG-3 [14]): 2%
Control (BG-3 [15]): 54%
Control (BG-3 [16]): 100%
